According to ChEMBL document CHEMBL1255354, “Methicillin-resistant Staphylococcus saprophyticus isolates carrying staphylococcal cassette chromosome mec have emerged in urogenital tract infections” (2008):
Values after ≈ are worked out from the molar mass of the structure shown.

Key:
[1] = test system: Staphylococcus saprophyticus; experiment: Antibacterial activity against methicillin-resistant mecA-positive Staphylococcus saprophyticus isolates isolated from genitourinary tracts of acute cystitis patient after 24 hrs at 35 degC by agar dilution method; format: functional; settings: Urine
How it was run: (§1)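 MICs by agar dilution per CLSI M7-A6 on Mueller-Hinton agar, plates incubated 35°C for 24 h. Isolates identified as S. saprophyticus by Gram stain, catalase, coagulase, DNase, egg yolk mannitol salt agar growth, novobiocin susceptibility and ID 32 API Staph; mecA detected by dot-blot hybridization.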

[2] = test system: Staphylococcus saprophyticus; experiment: Antibacterial activity against methicillin-resistant mecA-positive Staphylococcus saprophyticus isolate TSU47 isolated from genitourinary tracts of acute cystitis patient after 24 hrs at 35 degC by agar dilution method; format: functional; settings: isolate TSU47, Urine; how it was run: as §1
[3] = test system: Staphylococcus saprophyticus; experiment: Antibacterial activity against methicillin-resistant mecA-positive Staphylococcus saprophyticus isolate TSU69 isolated from genitourinary tracts of acute cystitis patient after 24 hrs at 35 degC by agar dilution method; format: functional; settings: isolate TSU69, Urine; how it was run: as §1
[4] = test system: Staphylococcus saprophyticus; experiment: Antibacterial activity against methicillin-resistant mecA-positive Staphylococcus saprophyticus isolate TSU90 isolated from genitourinary tracts of acute cystitis patient after 24 hrs at 35 degC by agar dilution method; format: functional; settings: isolate TSU90, Urine; how it was run: as §1
[5] = test system: Staphylococcus saprophyticus; experiment: Antibacterial activity against methicillin-resistant mecA-positive Staphylococcus saprophyticus isolate TSU28 isolated from genitourinary tracts of acute cystitis patient after 24 hrs at 35 degC by agar dilution method; format: functional; settings: isolate TSU28, Urine; how it was run: as §1
[6] = test system: Staphylococcus saprophyticus; experiment: Antibacterial activity against methicillin-resistant mecA-positive Staphylococcus saprophyticus isolate TSU33 after 24 hrs at 35 degC by agar dilution method; settings: isolate TSU33, 24 h
[7] = test system: Staphylococcus saprophyticus; experiment: Antibacterial activity against methicillin-resistant mecA-positive Staphylococcus saprophyticus isolate TSU18 isolated from genitourinary tracts of acute cystitis patient after 24 hrs at 35 degC by agar dilution method; format: functional; settings: isolate TSU18, Urine; how it was run: as §1
[8] = test system: Staphylococcus saprophyticus; experiment: Antibacterial activity against methicillin-resistant mecA-positive Staphylococcus saprophyticus isolate TSU57 isolated from genitourinary tracts of acute cystitis patient after 24 hrs at 35 degC by agar dilution method; format: functional; settings: isolate TSU57, Urine; how it was run: as §1
[9] = test system: Staphylococcus saprophyticus; experiment: Antibacterial activity against methicillin-resistant mecA-positive Staphylococcus saprophyticus isolate TSU67 isolated from genitourinary tracts of acute cystitis patient after 24 hrs at 35 degC by agar dilution method; format: functional; settings: isolate TSU67, Urine; how it was run: as §1

| SMILES | MIC50 [1] [µg/mL] | MIC90 [1] [µg/mL] | MIC [2] [µg/mL] | MIC [3] [µg/mL] | MIC [4] [µg/mL] | MIC [5] [µg/mL] | MIC [6] [µg/mL] | MIC [7] [µg/mL] | MIC [8] [µg/mL] | MIC [9] [µg/mL] |
| --- | --- | --- | --- | --- | --- | --- | --- | --- | --- | --- |
| CC1(C)S[C@@H]2[C@H](NC(=O)[C@H](N)c3ccccc3)C(=O)N2[C@H]1C(=O)O [AMPICILLIN] | 0.25 (≈ 0.715 µM) | 1 (≈ 2.86 µM) | 4 (≈ 11.4 µM) | – | – | – | – | – | – | – |
| NCC[C@H](O)C(=O)N[C@@H]1C[C@H](N)[C@@H](O[C@H]2O[C@H](CN)CC[C@H]2N)[C@H](O)[C@H]1O[C@H]1O[C@H](CO)[C@@H](O)[C@H](N)[C@H]1O [ARBEKACIN] | ≤ 0.06 | ≤ 0.06 | ≤ 0.06 | ≤ 0.06 | ≤ 0.06 | ≤ 0.06 | ≤ 0.06 | ≤ 0.06 | ≤ 0.06 | ≤ 0.06 |
| Cc1nnc(SCC2=C(C(=O)O)N3C(=O)[C@@H](NC(=O)Cn4cnnn4)[C@H]3SC2)s1 [CEFAZOLIN] | 1 (≈ 2.2 µM) | 2 (≈ 4.4 µM) | 4 (≈ 8.8 µM) | 128 (≈ 282 µM) | 64 (≈ 141 µM) | 32 (≈ 70.4 µM) | 1 (≈ 2.2 µM) | 16 (≈ 35.2 µM) | 16 (≈ 35.2 µM) | 128 (≈ 282 µM) |
| CO[C@@]1(NC(=O)Cc2cccs2)C(=O)N2C(C(=O)O)=C(COC(N)=O)CS[C@@H]21 [CEFOXITIN] | 2 (≈ 4.68 µM) | 2 (≈ 4.68 µM) | 8 (≈ 18.7 µM) | 32 (≈ 74.9 µM) | 16 (≈ 37.4 µM) | 16 (≈ 37.4 µM) | 8 (≈ 18.7 µM) | 16 (≈ 37.4 µM) | 16 (≈ 37.4 µM) | 32 (≈ 74.9 µM) |
| CC[C@H]1OC(=O)[C@H](C)[C@@H](O[C@H]2C[C@@](C)(OC)[C@@H](O)[C@H](C)O2)[C@H](C)[C@@H](O[C@@H]2O[C@H](C)C[C@H](N(C)C)[C@H]2O)[C@](C)(OC)C[C@@H](C)C(=O)[C@H](C)[C@@H](O)[C@]1(C)O [CLARITHROMYCIN] | ≤ 0.06 | 1 (≈ 1.34 µM) | 16 (≈ 21.4 µM) | 0.125 (≈ 0.167 µM) | 16 (≈ 21.4 µM) | 32 (≈ 42.8 µM) | 16 (≈ 21.4 µM) | 16 (≈ 21.4 µM) | 16 (≈ 21.4 µM) | 0.125 (≈ 0.167 µM) |
| CC[C@H]1OC(=O)[C@H](C)[C@@H](O[C@H]2C[C@@](C)(OC)[C@@H](O)[C@H](C)O2)[C@H](C)[C@@H](O[C@@H]2O[C@H](C)C[C@H](N(C)C)[C@H]2O)[C@](C)(O)C[C@@H](C)C(=O)[C@H](C)[C@@H](O)[C@]1(C)O [ERYTHROMYCIN] | 0.125 (≈ 0.17 µM) | 2 (≈ 2.73 µM) | 64 (≈ 87.2 µM) | 0.25 (≈ 0.341 µM) | 64 (≈ 87.2 µM) | 128 (≈ 174 µM) | 64 (≈ 87.2 µM) | 64 (≈ 87.2 µM) | 64 (≈ 87.2 µM) | 0.25 (≈ 0.341 µM) |
| C[C@@H]1O[C@@H]1P(=O)(O)O [FOSFOMYCIN] | 128 (≈ 927 µM) | ≥ 512 | 128 (≈ 927 µM) | ≥ 512 | ≥ 512 | ≥ 512 | 128 (≈ 927 µM) | 64 (≈ 464 µM) | 128 (≈ 927 µM) | 256 (≈ 1850 µM) |
| C[C@@H](O)[C@H]1C(=O)N2C(C(=O)O)=C(SCCNC=N)C[C@H]12 [IMIPENEM ANHYDROUS] | ≤ 0.06 | ≤ 0.06 | 0.125 (≈ 0.418 µM) | 0.125 (≈ 0.418 µM) | 0.125 (≈ 0.418 µM) | 0.125 (≈ 0.418 µM) | ≤ 0.06 | ≤ 0.06 | 0.125 (≈ 0.418 µM) | 0.125 (≈ 0.418 µM) |
| NC[C@H]1O[C@H](O[C@H]2[C@H](O)[C@@H](O[C@H]3O[C@H](CO)[C@@H](O)[C@H](N)[C@H]3O)[C@H](N)C[C@@H]2N)[C@H](O)[C@@H](O)[C@@H]1O [KANAMYCIN] | 0.25 (≈ 0.516 µM) | 0.5 (≈ 1.03 µM) | 0.25 (≈ 0.516 µM) | 0.5 (≈ 1.03 µM) | 0.5 (≈ 1.03 µM) | 0.25 (≈ 0.516 µM) | 0.25 (≈ 0.516 µM) | 0.25 (≈ 0.516 µM) | 0.25 (≈ 0.516 µM) | 0.25 (≈ 0.516 µM) |
| CC1COc2c(N3CCN(C)CC3)c(F)cc3c(=O)c(C(=O)O)cn1c23 (stereo unspecified) [OFLOXACIN] | – | 1 (≈ 2.77 µM) | – | 1 (≈ 2.77 µM) | – | – | – | – | – | 1 (≈ 2.77 µM) |
| Cc1onc(-c2ccccc2)c1C(=O)N[C@@H]1C(=O)N2[C@@H]1SC(C)(C)[C@@H]2C(=O)O [OXACILLIN] | 0.5 (≈ 1.25 µM) | 1 (≈ 2.49 µM) | 64 (≈ 159 µM) | 128 (≈ 319 µM) | 128 (≈ 319 µM) | 256 (≈ 638 µM) | 128 (≈ 319 µM) | 128 (≈ 319 µM) | 128 (≈ 319 µM) | 256 (≈ 638 µM) |
| CN[C@H](CC(C)C)C(=O)N[C@H]1C(=O)N[C@@H](CC(N)=O)C(=O)N[C@H]2C(=O)N[C@H]3C(=O)N[C@H](C(=O)N[C@H](C(=O)O)c4cc(O)cc(O)c4-c4cc3ccc4O)[C@H](O)c3ccc(c(Cl)c3)Oc3cc2cc(c3O[C@@H]2O[C@H](CO)[C@@H](O)[C@H](O)[C@H]2O[C@H]2C[C@](C)(N)[C@H](O)[C@H](C)O2)Oc2ccc(cc2Cl)[C@H]1O [VANCOMYCIN] | 0.5 (≈ 0.345 µM) | 1 (≈ 0.69 µM) | 1 (≈ 0.69 µM) | 1 (≈ 0.69 µM) | 1 (≈ 0.69 µM) | 1 (≈ 0.69 µM) | 0.5 (≈ 0.345 µM) | 0.5 (≈ 0.345 µM) | 0.5 (≈ 0.345 µM) | 1 (≈ 0.69 µM) |
